Tests used:
[1] = test system: Zika virus (PRVABC59 strain); assay type: cell-based; settings: for anti-Zika activity (in words): PRVABC59 strain, MOI 1, SNB-19 cells 24 h, titer in Vero cells 48 h
Summary of the method: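 SNB-19 cells, pretreated 1 h with graded compound concentrations (0.1% DMSO final), then infected with C6/36-derived ZIKV at MOI 1. Supernatants were harvested 24 h post-infection and focus-titered on confluent Vero cells: 2 h inoculation, methylcellulose overlay for 48 h, 4G2 antibody with HRP/DAB staining, foci counted.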

[2] = Cytotoxicity to Vero cells; assay type: cell-based; settings: monkey, Vero kidney cells

SMILES | anti-Zika activity (in words) [1] | CC50 at 48 h [2] [µM] | further results
C=C1CC[C@@H]2[C@](C)(CO)[C@H](O)CC[C@@]2(C)[C@@H]1C/C=C1/C(=O)OC[C@@H]1Oc1cccc2cccnc12 [Compound 3] | – | – | safety/selectivity index (SI) ([1]; cell line not specified, CC50 in SNB-19 and Vero vs EC50): > 16
C=C1CC[C@@H]2[C@](C)(CO)[C@H](O)CC[C@@]2(C)[C@@H]1C/C=C1/C(=O)OC[C@@H]1Oc1ccnc2ccccc12 [Compound 6] | inactive | – | –
C=C1CC[C@@H]2[C@](C)(CO)[C@H](O)CC[C@@]2(C)[C@@H]1C/C=C1/C(=O)OC[C@H]1Oc1ccnc2ccccc12 [Compound 7] | – | 22.3 | –
C=C1CC[C@@H]2[C@]3(C)COC(C)(C)O[C@@H]3CC[C@@]2(C)[C@@H]1C/C=C1/C(=O)OC[C@@H]1Oc1c(Cl)cc(Cl)c2cccnc12 [Compound 15a, (14β)-(Quinolyl-5’,7’-dichloro-8’-oxy)-3,19-acetonylidene andrographolide] | do not show anti-Zika activity | – | –
C=C1CC[C@@H]2[C@]3(C)COC(C)(C)O[C@@H]3CC[C@@]2(C)[C@@H]1C/C=C1/C(=O)OC[C@H]1Oc1c(Cl)cc(Cl)c2cccnc12 [Compound 15b, (14α)-(Quinolyl-5’,7’-dichloro-8’-oxy)-3,19-acetonylidene andrographolide] | do not show anti-Zika activity | – | –
C=C1CC[C@@H]2[C@](C)(CO)[C@H](O)CC[C@@]2(C)[C@@H]1C/C=C1/C(=O)OC[C@H]1Oc1c(Cl)cc(Cl)c2cccnc12 [Compound 16b, (14α)-(Quinolyl-5’,7’-dichloro-8’-oxy)andrographolide] | – | 58.6 | –
